STAT1 activator: STAT1 signaling activators, primary screen, cell-based, HTS, luciferase reporter; AID 932, 2007; 200,000 tested, 2.6% active; activation (% of control), % at 5.5 µM; NIH 3T3 STAT1-luciferase reporter, IFN-gamma, luminescence; 100% = IFN-gamma alone, no compound;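 active means activation above the screen-wide mean activation plus 3 SD, cut at about 130% in these data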;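 further: raw ratio to IFN-gamma control signal so 100% means no change and 0% no light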
FLuc inh counter: firefly luciferase enzyme inhibitors, primary screen, artefact control for luciferase-based inhibitor screens, biochemical, luminescence, ATPLite. Luciferin 4-monooxygenase (Photinus pyralis), P08659. inhibition, % at 10 µM. 10 min. 200,000 tested, 1.5% active. AID 1006, 2008;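 active means inhibition above about 50% when tested at 10 µM, limit read from the data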
Target sequence (P08659 whole entry, looked up): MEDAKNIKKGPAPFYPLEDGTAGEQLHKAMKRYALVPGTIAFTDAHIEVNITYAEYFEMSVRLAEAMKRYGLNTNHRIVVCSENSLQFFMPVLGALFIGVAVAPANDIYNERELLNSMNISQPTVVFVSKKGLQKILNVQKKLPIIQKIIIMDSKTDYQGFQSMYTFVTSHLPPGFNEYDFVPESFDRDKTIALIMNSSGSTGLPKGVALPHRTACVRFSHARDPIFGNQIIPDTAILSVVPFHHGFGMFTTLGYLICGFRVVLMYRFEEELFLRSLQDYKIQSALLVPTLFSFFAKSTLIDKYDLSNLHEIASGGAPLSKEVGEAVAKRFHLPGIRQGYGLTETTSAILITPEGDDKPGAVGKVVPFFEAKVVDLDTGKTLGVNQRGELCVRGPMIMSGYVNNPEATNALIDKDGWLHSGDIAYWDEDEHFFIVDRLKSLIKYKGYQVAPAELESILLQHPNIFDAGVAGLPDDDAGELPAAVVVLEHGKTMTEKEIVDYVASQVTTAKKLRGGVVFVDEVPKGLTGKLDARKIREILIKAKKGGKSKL
NF-kB neuron act: activators of NF-kB expression in neurons, primary screen, cell-based, HTS | 190,000 tested, 1.6% active | fold change at 12.5 µM | human neuronal cells, NF-kB reporter expression; stronger effect = higher value; in the data active means fold change above about 3.3
APP 5'UTR act: activators of APP 5'UTR luciferase reporter, primary screen, SH-SY5Y cells. activation, % at 2 µM. AID 1276, 2008. 190,000 tested, 1% active. SH-SY5Y APP 5'UTR luciferase reporter, luminescence; zero percent = DMSO vehicle wells;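 active means activation above a set limit, based on mean plus 3 SD of controls, cut at about 140% in these data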
FLuc act counter: FLuc activators, initial screening, artefact control for FLuc-dependent activation tests, biochemical, ATPlite luminescence; Luciferin 4-monooxygenase (Photinus pyralis), P08659; ATPlite luciferase biochemical, 10 min; 0 = ATP-free wells, 1 = DMSO control; activation factor at 10 µM; 200,000 tested, under 10 active; AID 1027, 2008;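 active means luciferase activation factor, scaled between plate controls, of at least 2 with compound at 10 µM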
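test system = cell-free luciferase reagent | medium = PBS as buffer for the ATP substrate | dosing = test compounds dosed from 2 mM stocks in 100% DMSO | incubation = 10 min at ambient temperature | detection = luminescence measurement of luciferase light output | benchmarks = low control with PBS replacing ATP, high control enzyme plus ATP without compound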
Pf gametocyte: late stage P. falciparum gametocyte viability inhibitors, primary screen, ATP luminescence, HTS; P. falciparum stage V gametocytes, 24 h; inhibition, % at 10.9 µM; 150,000 tested, 0.065% active;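 active means inhibition above the mean plus 3 SD of compounds within the control limits, set per campaign, cut at about 38% in these data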;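 further: 0% = DMSO wells and 100% = medium only without gametocytes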
STAT1 activ conf: STAT1 signaling activators, confirmation, cell-based, HTS, luciferase reporter; shares compounds with STAT1 activator; NIH 3T3 STAT1-luciferase reporter, IFN-gamma potentiation, luminescence; 100% = IFN-gamma EC80 alone, no compound; activation (% of control), % at 5.7 µM; 1,200 tested, 97% active; AID 1262, 2008;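 active means activation above a set limit carried over from the earlier primary STAT1 screen, cut at about 140% in these data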;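 further: simple ratio to median IFN-gamma plus DMSO wells so 0% means no light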
NFkB act STAT1ct: NF-kB reporter activators, TNF-alpha stimulated, counter-screen for STAT1 activator project, cell-based, HEK293T, luciferase luminescence; shares compounds with STAT1 activator; 100% = TNF-alpha with vehicle only; activation (% of control), % at 5.7 µM; 1,200 tested, 43% active; AID 1306, 2008;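 active means activation above the mean of solvent-only control wells plus 3 SD, set per campaign, cut at about 130% in these data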;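 further: TNF-alpha given at a submaximal dose yielding about 80% of full reporter signal; values are well signal over median control so 100% means no change and 0% no light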
STAT3 act 2: STAT3 reporter activation by STAT1 hits, confirmation, counter-screen for STAT1 activator project, U3A cells, luciferase, luminescence; 1,200 tested, 46% active; activation (% of control), % at 5.7 µM; shares compounds with STAT1 activator; IL-6; cells lack STAT1; 100 = IL-6 alone, no compound effect; AID 1316, 2008;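 active means activation above the solvent-only control well mean plus 3 SD, set per plate batch, cut at about 110% in these data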;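 further: 0% = no luminescence and 100% = median IL-6 plus DMSO wells; higher means more STAT3 reporter activation so hits are non-selective activators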
Starred values were filed as active, the others as inactive; · = not tested or not shown. The list is not random: actives were taken first. Their share in the collection is about 3.5%.

SMILES	STAT1 activator	FLuc inh counter	NF-kB neuron act	APP 5'UTR act	FLuc act counter	Pf gametocyte	STAT1 activ conf	NFkB act STAT1ct	STAT3 act 2
Cc1cccc(C)c1N1CCN(C(=O)Cn2cncn2)CC1	103.5	-2.1	1.83	-5.2	1	-24.3	·	·	·
Cc1ccc(C(=O)/C=C/Nc2ccc([N+](=O)[O-])cc2Br)cc1	124.7	38.9	0.94	83.0	0.6	12.2	·	·	·
O=[N+]([O-])c1ccc(/C=N/N=C/c2ccc([N+](=O)[O-])o2)o1	182.4*	0.6	0.15	-94.0	1	-8.5	134.5*	137.6*	84.6
c1ccc(CSc2nnc(-c3cccs3)o2)cc1	158.5*	11.7	4.63*	106.0	0.9	·	178.8*	132.3	115.6*
O=C(N/N=C/c1ccccc1[N+](=O)[O-])c1cccs1	·	·	·	·	·	1.1	·	·	·
COC(=O)CSc1nc2cc3c(cc2cc1C#N)OCO3	155.2*	-6.7	6.76*	170.0*	1.1	22.4	264.5*	146.9*	117.2*
Cc1ccc2nc(-c3ccc(NS(=O)(=O)c4ccccc4)cc3)sc2c1	110.4	0.6	1.27	0.6	1	-18.6	·	·	·
COc1ccc(Nc2oc(-c3cccs3)nc2C#N)cc1	150.8*	11.6	2.35	72.2	0.9	-30.5	160.2*	119.7	94.2
O=C(Nc1ccc(NC(=O)C23CC4CC(CC(C4)C2)C3)cn1)c1ccco1	185.2*	17.6	1.84	94.8	0.8	·	221.7*	141.7*	122.6*
O=C(Nc1ccc(N2CCCC2)cc1)c1ccc(Br)o1	166.0*	37.3	2.9	56.6	0.6	·	216.8*	134.5*	103.0
CN(C)N=Nc1nc2c(c(=O)n(C)c(=O)n2C)n1C	·	·	·	·	·	-0.5	·	·	·
O=C(NCC1CCCO1)c1onc(CSc2ccc(F)c(F)c2)c1C(=O)O (stereo unspecified)	100.5	-4.9	1.38	10.8	1	-1.6	·	·	·
CCOc1ccc2nc(NC(=O)Nc3cccs3)sc2c1	183.9*	66.9*	9.52*	215.8*	0.3	·	252.9*	149.2*	120.6*
COc1ccc(NC(=S)Nc2ccc3nccnc3c2)cc1	153.3*	12.7	0.98	23.9	0.9	-0.6	141.1*	109.3	98.5
O=C(Nc1nc2c(s1)CCCC2)c1ccc(Br)s1	165.9*	42.0	6.08*	146.1*	0.6	·	256.3*	138.3*	103.7
C=CCn1c(COc2ccccc2OC)nc2ccccc21	·	·	·	·	·	4.0	·	·	·
Cn1c(=O)c2c(ncn2CC(=O)Nc2ccccc2Sc2ccccc2)n(C)c1=O	95.5	-2.5	1.05	10.6	1	·	·	·	·
Cc1ccc2nc(-c3ccc(NC(=O)CCN4C(=O)c5ccccc5C4=O)cc3)sc2c1	160.2*	67.5*	7.36*	127.8	0.3	9.1	153.2*	99.3	59.8
CC(=O)N=C1SC2CS(=O)(=O)CC2N1c1ccc(-c2nc3ccc(C)cc3s2)cc1 (stereo unspecified)	97.8	4.9	0.98	106.3	1	·	·	·	·
O=c1c2ccccc2nnn1CSc1ccccc1	165.2*	35.8	4.33*	157.8*	0.6	-25.7	192.4*	109.1	99.8
Cc1cc2nc(-c3ccc(SCc4ccc(C(=O)O)cc4)nc3)[nH]c2cc1C	114.9	17.5	1.36	89.1	0.8	·	·	·	·
O=C(NC1CC1)C1CCN(C2CCN(C(=O)CC3=CCCCC3)CC2)CC1	98.3	-4.2	1.19	0.0	1	3.1	·	·	·
O/N=C/c1ccc(OCc2ccccc2)c(Cl)c1	162.3*	39.1	5.38*	116.6	0.6	·	203.1*	134.0*	119.3*
Cc1nc2ccc(-c3nc4ccccc4o3)cc2[nH]1	195.4*	63.2*	6.98*	142.9*	0.4	·	231.8*	121.4	98.3
O=C(N/N=C/C=C/c1ccccc1)c1cccs1	156.7*	32.3	3.55*	77.8	0.7	14.8	165.2*	137.0*	99.0
SMILES	STAT1 activator	FLuc inh counter	NF-kB neuron act	APP 5'UTR act	FLuc act counter	Pf gametocyte	STAT1 activ conf	NFkB act STAT1ct	STAT3 act 2
CCN(CC)S(=O)(=O)c1ccc(C(=O)OCC(=O)Nc2ccc(-c3nc4ccc(C)cc4s3)cc2)cc1	153.4*	33.4	1.55	151.4*	0.7	-4.4	175.3*	114.4	74.5
Cc1ccc(-n2c(C)cc(C(=O)CSc3nnnn3C)c2C)cc1	161.5*	19.9	5.38*	168.1*	0.8	-38.4	200.5*	129.7	114.0*
Cc1ccc(NC(=S)c2ccc(N(C)C)cc2)cc1	169.9*	57.6*	3.45*	149.8*	0.4	6.8	200.8*	128.8	101.7
Cc1ccc(S(=O)(=O)NCc2cn3c(C)csc3n2)cc1	92.5	-4.2	0.95	-6.7	1	·	·	·	·
CCCCNC(=O)CC1NCCNC1=O (stereo unspecified)	104.3	-4.3	1.09	0.2	1	·	·	·	·
CCOC(=O)c1cnc(SCc2ccccc2)nc1N	157.8*	8.5	8.96*	146.4*	0.9	·	211.8*	135.3*	109.1
COc1ccc(CNC(=O)CSc2ccsc2[N+](=O)[O-])cc1	118.9	1.1	2.53	35.4	1	·	·	·	·
N/C(=N\OC(=O)Cc1ccccc1)c1ccccn1	115.4	12.0	1.71	46.9	0.9	-7.2	·	·	·
NC(=O)c1ccc(SCC(=O)NC2CCCCC2)c([N+](=O)[O-])c1	101.4	-3.8	0.98	8.9	1	-0.2	·	·	·
O=C(Oc1ccc2ccccc2c1Cl)N1CCCCCC1	173.7*	46.7	5.13*	133.3	0.5	0.2	211.1*	118.4	140.7*
O=C1C(C=Nc2ccccc2)=C(O)c2ccccc21	162.7*	85.8*	2.57	102.7	0.1	·	243.6*	124.7	125.5*
CCc1nnc(NC(=O)c2sc3nc4c(cc3c2N)CCCCC4)s1	154.6*	68.3*	3.37*	70.0	0.3	·	187.2*	134.9*	116.6*
Cc1oc(-c2ccc(Cl)cc2)nc1CN1CCCC(C(=O)NCc2ccco2)C1 (stereo unspecified)	93.0	-3.1	0.61	16.9	1	-0.4	·	·	·

Compound activity (PubChem)
